This is an account of results in PMC11370551 (bioRxiv, 2024).

Type in all cases: in vivo, mouse
In data set [1] the test system is female WT Swiss mice. The data set is described as follows: Safety profile and MTD in female WT Swiss mice. To be noted: SC. Summed up: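 A GLP-1 receptor agonist was injected subcutaneously into WT mice at 0.5 (~5 nmol), 3 (~30 nmol) or 10 mg/kg (~100 nmol) to check tolerability before the painting studies.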
Data set [2] deals with female WT Swiss mice. The experiment in a line: Ip-GTT in WT Swiss mice. To be noted: 6 days ([…]) after single SC 10 mg/kg; glucose 2 g/kg IP; naïve 21,354 ± 431. Summed up:
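Female WT Swiss mice got a single subcutaneous injection of test compound at 10 mg/kg (~25 nmol). […] AUCs were compared by non-parametric t-tests.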

In data set [3] the test system is Lepob/ob obese mice. The experiment in a line: Efficacy in obese Lepob/ob mice after SC injection. Summed up: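 Obese Lepob/ob mice (n = 6 per compound; 3 males, 3 females) got a single subcutaneous 10 mg/kg injection. Untreated non-obese C57BL/6J mice (3 males, 3 females) gave healthy baselines. Body weight was tracked as % change from Day 0. Blood glucose was read after 6 h fasting. IP glucose tolerance: 2 g/kg after 5–6 h fast. ITT: insulin 2.5 IU/kg at 240 h, AUC0–90 min, k-ITT. Analysis: two-way ANOVA and multiparametric t-tests.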

In data set [4] the test system is Lepob/ob obese mice. The experiment in a line: Efficacy in obese Lepob/ob mice after IP injection. To be noted: single IP 10 mg/kg. Summed up:
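Obese Lepob/ob mice got a single intraperitoneal 10 mg/kg injection of test compound; the other arm of the route comparison was subcutaneous. Body weight was tracked as % change from Day 0. Fasting blood glucose was measured. Insulin response was assessed 10 days post-injection.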

For Semaglutide, the “dose from which hypoglycemia was observed” value with female WT Swiss mice [1] (WT mice, doses 0.5, 3, 10 mg/kg) is listed as no less than 0.5 mg/kg. In the data set on female WT Swiss mice [1] (female WT Swiss mice), the “MTD (maximum tolerated dose among the assessed range)” value stood at 10 mg/kg. For the same substance, in the data set on female WT Swiss mice [2], the “Ip-GTT AUC0–120min” value is recorded as 21,282 ± 795. For the same substance, the body weight loss entry in the data set with Lepob/ob obese mice [3] (for 3 days after single SC 10 mg/kg (~170 nmol), n = 6) is listed as “about 8.3 ± 0.5%”. For the same substance, in the data set on Lepob/ob obese mice [3] (single SC 10 mg/kg), the “duration of significant body weight loss” value is on record as 3 days. Moreover, the “duration of blood glucose down-regulation” value in the data set with Lepob/ob obese mice [3] (single SC 10 mg/kg, both sexes combined) is listed as “up to 10 days”. Besides, the “duration of sustained body weight loss” value in the data set on Lepob/ob obese mice [4] is “up to 7 days”. In the data set with Lepob/ob obese mice [4] (240 h p.i.), the “fasting blood glucose lowering after 10 days” value was “no more efficacy”.
